Laboratory results taken from ChEMBL document CHEMBL1250476, “Synthesis and antifungal evaluation of novel triazole derivatives as inhibitors of cytochrome P450 14alpha-demethylase” (2010).
Converted amounts (≈) assume the structure as drawn.

Tests used:
Assay type in all cases: functional
Kluyveromyces marxianus = assay: Antifungal activity against Candida kefyr by micro-broth dilution method
In short: (§1)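 MIC80 by broth microdilution in 96-well format following NCCLS. Compounds were dissolved in DMSO, serially diluted in growth medium, inoculated and incubated at 35 °C. The endpoint was the first well with about 80% growth reduction versus the drug-free well. Values are means of three replicate tests.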

Candida albicans [1] = assay: Antifungal activity against Candida albicans Y0109 after 24 hrs by micro-broth dilution method; conditions: Y0109, 24 h
In short: (§2)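 Broth microdilution per NCCLS on Candida albicans. Compounds were dissolved in DMSO, serially diluted in growth medium, inoculated and incubated at 35 °C. Growth was read at 24 h, and MIC80 was taken as the first well with about 80% growth reduction relative to the drug-free control. Values are the mean of three replicates.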

Cryptococcus neoformans = assay: Antifungal activity against Cryptococcus neoformans after 72 hrs by micro-broth dilution method
In short: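 Cryptococcus neoformans tested by NCCLS micro-broth dilution. Compounds were dissolved in DMSO, serially diluted in medium, inoculated and incubated at 35 °C. MIC80 was read at 72 h as the first well showing approximately 80% growth reduction compared with the drug-free well. Values are the mean of three replicate tests.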

Candida tropicalis = assay: Antifungal activity against Candida tropicalis by micro-broth dilution method; in short: as §1
Trichophyton rubrum = assay: Antifungal activity against Trichophyton rubrum by micro-broth dilution method; in short: as §1
Candida albicans [2] = assay: Antifungal activity against Candida albicans SC5314 after 24 hrs by micro-broth dilution method; conditions: SC5314, 24 h; in short: as §2
Candida parapsilosis = assay: Antifungal activity against Candida parapsilosis by micro-broth dilution method; conditions: Lodderomyces parapsilosis; in short: as §1
Aspergillus fumigatus = assay: Antifungal activity against Aspergillus fumigatus by micro-broth dilution method; in short: as §1

Compound | MIC (Kluyveromyces marxianus) | MIC (Candida albicans [1]) | MIC (Cryptococcus neoformans) | MIC (Candida tropicalis) | MIC (Trichophyton rubrum) | MIC (Candida albicans [2]) | MIC (Candida parapsilosis) | MIC (Aspergillus fumigatus)
OC(CN(Cc1cn(C2CCCCC2)nn1)C1CC1)(Cn1cncn1)c1ccc(F)cc1F (stereo unspecified) | 0.25 µg/mL (≈ 0.546 µM) | 0.0625 µg/mL (≈ 0.137 µM) | 2 µg/mL (≈ 4.37 µM) | 1 µg/mL (≈ 2.19 µM) | 2 µg/mL (≈ 4.37 µM) | 4 µg/mL (≈ 8.74 µM) | 1 µg/mL (≈ 2.19 µM) | 32 µg/mL (≈ 69.9 µM)
OC(CN(Cc1cn(Cc2ccccc2Br)nn1)C1CC1)(Cn1cncn1)c1ccc(F)cc1F (stereo unspecified) | 0.0625 µg/mL (≈ 0.115 µM) | 16 µg/mL (≈ 29.4 µM) | 64 µg/mL (≈ 118 µM) | 2 µg/mL (≈ 3.67 µM) | 2 µg/mL (≈ 3.67 µM) | 0.25 µg/mL (≈ 0.459 µM) | 2 µg/mL (≈ 3.67 µM) | > 64 µg/mL
OC(CN(Cc1cn(Cc2ccc(Br)cc2)nn1)C1CC1)(Cn1cncn1)c1ccc(F)cc1F (stereo unspecified) | 0.0156 µg/mL (≈ 0.0287 µM) | 0.0156 µg/mL (≈ 0.0287 µM) | 16 µg/mL (≈ 29.4 µM) | 0.5 µg/mL (≈ 0.918 µM) | 1 µg/mL (≈ 1.84 µM) | 0.25 µg/mL (≈ 0.459 µM) | 1 µg/mL (≈ 1.84 µM) | > 64 µg/mL
Cc1ccc(Cn2cc(CN(CC(O)(Cn3cncn3)c3ccc(F)cc3F)C3CC3)nn2)cc1 (stereo unspecified) | 0.0156 µg/mL (≈ 0.0325 µM) | 0.0156 µg/mL (≈ 0.0325 µM) | 1 µg/mL (≈ 2.09 µM) | < 0.125 µg/mL | < 0.125 µg/mL | < 0.125 µg/mL | < 0.125 µg/mL | 64 µg/mL (≈ 133 µM)
O=[N+]([O-])c1ccccc1Cn1cc(CN(CC(O)(Cn2cncn2)c2ccc(F)cc2F)C2CC2)nn1 (stereo unspecified) | 0.0625 µg/mL (≈ 0.122 µM) | 0.0625 µg/mL (≈ 0.122 µM) | 64 µg/mL (≈ 125 µM) | 4 µg/mL (≈ 7.84 µM) | 4 µg/mL (≈ 7.84 µM) | 16 µg/mL (≈ 31.3 µM) | 4 µg/mL (≈ 7.84 µM) | > 64 µg/mL

Further molecules by falling MIC (Kluyveromyces marxianus), results first:

MIC (Kluyveromyces marxianus) | MIC (Candida albicans [1]) | MIC (Cryptococcus neoformans) | MIC (Candida tropicalis) | MIC (Trichophyton rubrum) | MIC (Candida albicans [2]) | MIC (Candida parapsilosis) | MIC (Aspergillus fumigatus) | Compound
0.25 µg/mL (≈ 0.561 µM) | 0.0625 µg/mL (≈ 0.14 µM) | 32 µg/mL (≈ 71.8 µM) | 0.25 µg/mL (≈ 0.561 µM) | < 0.125 µg/mL | < 0.125 µg/mL | 0.5 µg/mL (≈ 1.12 µM) | > 64 µg/mL | CCCCCn1cc(CN(CC(O)(Cn2cncn2)c2ccc(F)cc2F)C2CC2)nn1 (stereo unspecified)
0.25 µg/mL (≈ 0.521 µM) | 0.0156 µg/mL (≈ 0.0325 µM) | 0.0625 µg/mL (≈ 0.13 µM) | 4 µg/mL (≈ 8.34 µM) | 1 µg/mL (≈ 2.09 µM) | 0.0625 µg/mL (≈ 0.13 µM) | 4 µg/mL (≈ 8.34 µM) | > 64 µg/mL | Cc1ccccc1Cn1cc(CN(CC(O)(Cn2cncn2)c2ccc(F)cc2F)C2CC2)nn1 (stereo unspecified)
0.0625 µg/mL (≈ 0.115 µM) | 0.0156 µg/mL (≈ 0.0287 µM) | 0.25 µg/mL (≈ 0.459 µM) | 4 µg/mL (≈ 7.35 µM) | 0.25 µg/mL (≈ 0.459 µM) | 0.0156 µg/mL (≈ 0.0287 µM) | 0.25 µg/mL (≈ 0.459 µM) | > 64 µg/mL | OC(CN(Cc1cn(Cc2cccc(Br)c2)nn1)C1CC1)(Cn1cncn1)c1ccc(F)cc1F (stereo unspecified)
0.0156 µg/mL (≈ 0.0312 µM) | 0.0156 µg/mL (≈ 0.0312 µM) | 64 µg/mL (≈ 128 µM) | 4 µg/mL (≈ 8 µM) | 4 µg/mL (≈ 8 µM) | 1 µg/mL (≈ 2 µM) | 8 µg/mL (≈ 16 µM) | > 64 µg/mL | OC(CN(Cc1cn(Cc2cccc(Cl)c2)nn1)C1CC1)(Cn1cncn1)c1ccc(F)cc1F (stereo unspecified)
0.0156 µg/mL (≈ 0.0312 µM) | 0.25 µg/mL (≈ 0.5 µM) | 16 µg/mL (≈ 32 µM) | 0.5 µg/mL (≈ 1 µM) | 2 µg/mL (≈ 4 µM) | 0.25 µg/mL (≈ 0.5 µM) | 2 µg/mL (≈ 4 µM) | > 64 µg/mL | OC(CN(Cc1cn(Cc2ccc(Cl)cc2)nn1)C1CC1)(Cn1cncn1)c1ccc(F)cc1F (stereo unspecified)
0.0156 µg/mL (≈ 0.0325 µM) | 0.0156 µg/mL (≈ 0.0325 µM) | 2 µg/mL (≈ 4.17 µM) | < 0.125 µg/mL | < 0.125 µg/mL | 0.5 µg/mL (≈ 1.04 µM) | < 0.125 µg/mL | 64 µg/mL (≈ 133 µM) | Cc1cccc(Cn2cc(CN(CC(O)(Cn3cncn3)c3ccc(F)cc3F)C3CC3)nn2)c1 (stereo unspecified)
0.0156 µg/mL (≈ 0.0306 µM) | 0.0625 µg/mL (≈ 0.122 µM) | 64 µg/mL (≈ 125 µM) | 4 µg/mL (≈ 7.84 µM) | 0.25 µg/mL (≈ 0.49 µM) | 4 µg/mL (≈ 7.84 µM) | 8 µg/mL (≈ 15.7 µM) | > 64 µg/mL | O=[N+]([O-])c1cccc(Cn2cc(CN(CC(O)(Cn3cncn3)c3ccc(F)cc3F)C3CC3)nn2)c1 (stereo unspecified)
